Reference: ChEMBL document CHEMBL1145922, “1,2-benzisoxazole phosphorodiamidates as novel anticancer prodrugs requiring bioreductive activation” (J Med Chem, 2003)

How the values were obtained:
Format in all cases: functional
Rattus norvegicus [1] = organism: Rattus norvegicus; assay: Percent inhibition of formation of compound upon incubation of 15 with phenobarbit-induced rat liver microsomal fraction in hypoxic condition in presence of pCMBA at a concentration of 4 mM
Procedure, shortened: (§1)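 Phenobarbital-induced rat liver microsomes; inhibitors SKF-525A (in methanol) or pCMBA (in DMF) at 0–4 mM final. pCMBA preincubated 30 min before NADPH; SKF-525A incubated 15 min with microsomes and NADPH. Hypoxic samples nitrogen-purged. Substrate 2.5 mM added, 30 min at 37 °C. Ketone metabolite by HPLC at 254 nm as percent of substrate; % inhibition relative to no inhibitor. Mean of two experiments.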

Rattus norvegicus [2] = organism: Rattus norvegicus; assay: Percent inhibition of formation of compound upon incubation of 15 with phenobarbit-induced rat liver microsomal fraction in oxic condition in presence of SKF-525A at a concentration of 4 mM; procedure, shortened: as §1
Rattus norvegicus [3] = organism: Rattus norvegicus; assay: Percent inhibition of formation of compound upon incubation of 15 with phenobarbit-induced rat liver microsomal fraction in oxic condition in presence of SKF-525A at a concentration of 0 mM; procedure, shortened: as §1
Rattus norvegicus [4] = organism: Rattus norvegicus; assay: Percent formation of compound upon incubation of 15 with phenobarbit-induced rat liver microsomal fraction in hypoxic condition in presence of pCMBA at a concentration of 2 mM; procedure, shortened: as §1
Rattus norvegicus [5] = organism: Rattus norvegicus; assay: Percent formation of compound upon incubation of 15 with phenobarbit-induced rat liver microsomal fraction in oxic condition in presence of SKF-525A at a concentration of 2 mM; procedure, shortened: as §1
Rattus norvegicus [6] = organism: Rattus norvegicus; assay: Tested for formation of compound upon incubation of compound 15 for 30 minutes with rat liver subcellular fractions in oxic condition in the presence of NADH
Procedure, shortened: (§2)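 Phenobarbital-induced rat liver S-9 fraction (2 mL) with 5 mM cofactor (NADPH, NADH, benzaldehyde or 2-hydroxypyrimidine), substrate 2.5 mM final, added in methanol/water 50:50; aerobic, 30 min at 37 °C. Quenched with ice-cold methanol, proteins spun down, supernatant analysed by reverse-phase C-18 HPLC, UV 254 nm; ketone metabolite given as percent of equimolar substrate; three experiments.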

Rattus norvegicus [7] = organism: Rattus norvegicus; assay: Percent formation of compound upon incubation of 15 with phenobarbit-induced rat liver microsomal fraction in oxic condition in presence of pCMBA at a concentration of 2 mM; procedure, shortened: as §1
Rattus norvegicus [8] = organism: Rattus norvegicus; assay: Tested for formation of compound upon incubation of compound 15 for 30 minutes with rat liver subcellular fractions in oxic condition in the presence of NADPH; procedure, shortened: as §2
Rattus norvegicus [9] = organism: Rattus norvegicus; assay: Tested for formation of compound upon incubation of compound 15 for 30 minutes with rat liver cystolic fractions in hypoxic condition in the absence of cofactor
Procedure, shortened: (§3)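 Phenobarbital-induced rat liver S-9, microsomal or cytosolic fraction with 5 mM cofactor (NADPH, NADH, benzaldehyde or 2-hydroxypyrimidine) or none. Substrate 2.5 mM final, added from methanol/water 50:50. Hypoxic vials purged with nitrogen 15–20 min. 30 min at 37 °C, quenched with ice-cold methanol. Ketone metabolite by HPLC at 254 nm as percent of equimolar substrate.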

Rattus norvegicus [10] = organism: Rattus norvegicus; assay: Percent inhibition of formation of compound upon incubation of 15 with phenobarbit-induced rat liver microsomal fraction in hypoxic condition in presence of pCMBA at a concentration of 0 mM; procedure, shortened: as §1
Rattus norvegicus [11] = organism: Rattus norvegicus; assay: Percent formation of compound upon incubation of 15 with phenobarbit-induced rat liver microsomal fraction in oxic condition in presence of SKF-525A at a concentration of 1 mM; procedure, shortened: as §1
Rattus norvegicus [12] = organism: Rattus norvegicus; assay: Percent formation of compound upon incubation of 15 with phenobarbit-induced rat liver microsomal fraction in hypoxic condition in presence of SKF-525A at a concentration of 4 mM; procedure, shortened: as §1
Rattus norvegicus [13] = organism: Rattus norvegicus; assay: Tested for formation of compound upon incubation of compound 15 for 30 minutes with rat liver microsomal fractions in oxic condition in the absence of cofactor; procedure, shortened: as §3
Rattus norvegicus [14] = organism: Rattus norvegicus; assay: Tested for formation of compound upon incubation of compound 15 for 30 minutes with uninduced rat liver S-9 fractions in oxic condition in the presence of NADPH
Procedure, shortened: (§4)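 Uninduced rat liver S-9 (22.5 mg/mL protein, 2 mL) with 5 mM NADPH or no cofactor, substrate 2.5 mM final; hypoxic samples nitrogen-purged 15–20 min in septum-sealed vials, else aerobic; 30 min at 37 °C. Methanol quench, centrifugation, C-18 HPLC with UV 254 nm; metabolite as percent of equimolar substrate. NADPH runs three experiments, no-cofactor runs two.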

Rattus norvegicus [15] = organism: Rattus norvegicus; assay: Tested for formation of compound upon incubation of compound 15 for 30 minutes with uninduced rat liver S-9 fractions in hypoxic condition in the absence of cofactor; procedure, shortened: as §4
Rattus norvegicus [16] = organism: Rattus norvegicus; assay: Tested for formation of compound upon incubation of compound 15 for 30 minutes with rat liver subcellular fractions in hypoxic condition in the presence of NADH; procedure, shortened: as §3
Rattus norvegicus [17] = organism: Rattus norvegicus; assay: Tested for formation of compound upon incubation of compound 15 for 30 minutes with rat liver subcellular fractions in hypoxic condition in the presence of benzaldehyde; procedure, shortened: as §3
Homo sapiens = organism: Homo sapiens; assay: Percent formation of compound upon incubation of 15 for 60 minutes with human P450 reductase microsomes in hypoxic condition in presence of NADPH
Procedure, shortened: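 Human or rat P450 reductase microsomes at 1 mg/mL protein, substrate 0.25 mM and cofactor 0.5 mM; pCMBA 2 mM where stated. Anaerobic samples purged with nitrogen 15–20 min in septum-sealed vials. 60 min at 37 °C, stopped with ice-cold methanol. Ketone metabolite quantified by HPLC (C-18, methanol/water 50:50, UV 254 nm) as percent of equimolar substrate. Mean of two experiments.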

Rattus norvegicus [18] = organism: Rattus norvegicus; assay: Percent formation of compound upon incubation of 15 with phenobarbit-induced rat liver microsomal fraction in oxic condition in presence of SKF-525A at a concentration of 4 mM; procedure, shortened: as §1
Rattus norvegicus [19] = organism: Rattus norvegicus; assay: Percent formation of compound upon incubation of 15 with phenobarbit-induced rat liver microsomal fraction in hypoxic condition in presence of pCMBA at a concentration of 1 mM; procedure, shortened: as §1
Rattus norvegicus [20] = organism: Rattus norvegicus; assay: Percent formation of compound upon incubation of 15 with phenobarbit-induced rat liver microsomal fraction in oxic condition in presence of pCMBA at a concentration of 1 mM; procedure, shortened: as §1
Rattus norvegicus [21] = organism: Rattus norvegicus; assay: Percent inhibition of formation of compound upon incubation of 15 with phenobarbit-induced rat liver microsomal fraction in hypoxic condition in presence of pCMBA at a concentration of 1 mM; procedure, shortened: as §1
Rattus norvegicus [22] = organism: Rattus norvegicus; assay: Percent formation of compound upon incubation of 15 with phenobarbit-induced rat liver microsomal fraction in hypoxic condition in presence of SKF-525A at a concentration of 2 mM; procedure, shortened: as §1
Rattus norvegicus [23] = organism: Rattus norvegicus; assay: Percent inhibition of formation of compound upon incubation of 15 with phenobarbit-induced rat liver microsomal fraction in hypoxic condition in presence of SKF-525A at a concentration of 1 mM; procedure, shortened: as §1
Rattus norvegicus [24] = organism: Rattus norvegicus; assay: Percent formation of compound upon incubation of 15 with phenobarbit-induced rat liver microsomal fraction in hypoxic condition in presence of pCMBA at a concentration of 4 mM; procedure, shortened: as §1
Rattus norvegicus [25] = organism: Rattus norvegicus; assay: Percent inhibition of formation of compound upon incubation of 15 with phenobarbit-induced rat liver microsomal fraction in oxic condition in presence of SKF-525A at a concentration of 1 mM; procedure, shortened: as §1
Rattus norvegicus [26] = organism: Rattus norvegicus; assay: Percent formation of compound upon incubation of 15 with phenobarbit-induced rat liver microsomal fraction in hypoxic condition in presence of SKF-525A at a concentration of 1 mM; procedure, shortened: as §1
Rattus norvegicus [27] = organism: Rattus norvegicus; assay: Percent formation of compound upon incubation of 15 with phenobarbit-induced rat liver microsomal fraction in hypoxic condition in presence of SKF-525A at a concentration of 0 mM; procedure, shortened: as §1

For `CCC(=O)c1ccccc1O`, the inhibition (Rattus norvegicus [1]) was 99%, the inhibition (Rattus norvegicus [2]) was 40% and the inhibition (Rattus norvegicus [3]) was 0%. It also gave a Formation (Rattus norvegicus [4]) of 1.2%, a Formation (Rattus norvegicus [5]) of 38.5% and a Formation (Rattus norvegicus [6]) of 14.8%. It also gave a Formation (Rattus norvegicus [7]) of 0.5%, a Formation (Rattus norvegicus [8]) of 80.9% and a Formation (Rattus norvegicus [9]) of 1.4%. For the same molecule, the inhibition (Rattus norvegicus [10]) was 0%, the Formation (Rattus norvegicus [11]) was 36.9% and the Formation (Rattus norvegicus [12]) was 45%. The Formation (Rattus norvegicus [13]) was 0.6%, the Formation (Rattus norvegicus [14]) was 9.1% and the Formation (Rattus norvegicus [15]) was 0.9%. It also gave a Formation (Rattus norvegicus [16]) of 28.5%, a Formation (Rattus norvegicus [17]) of 2% and a Formation (Homo sapiens) of 1.7%. The Formation (Rattus norvegicus [18]) was 26.9%, the Formation (Rattus norvegicus [19]) was 0.7% and the Formation (Rattus norvegicus [20]) was 0.5%. It also gave an inhibition (Rattus norvegicus [21]) of 99%, a Formation (Rattus norvegicus [22]) of 50.3% and an inhibition (Rattus norvegicus [23]) of 23%. The Formation (Rattus norvegicus [24]) was 0.5%, the inhibition (Rattus norvegicus [25]) was 18% and the Formation (Rattus norvegicus [26]) was 54.6%. It also gave a Formation (Rattus norvegicus [27]) of 70.8%.
